Data on one molecule can be found in ChEMBL document CHEMBL4627281, “A small molecule inhibitor of PCSK9 that antagonizes LDL receptor binding via interaction with a cryptic PCSK9 binding groove” (Bioorg Med Chem, 2020).

Active and inactive are the calls of the source. The calls are words filed in the database; no cut-off is given here.

A short description of data set [1]: Tmax in C57BL/6 mouse at 20 mg/kg, sc administered as single dose measured upto 24 hrs by LC-MS/MS analysis. It counts as ADME, organism-based. The conditions noted are these: in vivo. Summed up:
(§1)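 Male C57BL/6 mice, single dose: IV 5 mg/kg in 85% saline/10% Solutol HS15/5% DMSO; SC 20 mg/kg in same vehicle; PO 20 mg/kg in 1% methylcellulose in water. About 110 µL blood taken into K2EDTA by retro-orbital puncture (terminal bleed by cardiac puncture under isoflurane) at 0.033–24 h. Plasma spun at 2000 g, 5 min, 4 °C, stored near −70 °C; n = 3 per route.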

In data set [2] the target is Proprotein convertase subtilisin/kexin type 9 (Homo sapiens) (UniProt Q8NBP7). The data set is described as follows: Binding affinity to biotinylated recombinant human PCSK9 at 0.8 to 1.6 uM incubated for 2 mins followed by further incubation for 10 mins by biolayer interferometry. Summed up: (§2)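 Biolayer interferometry: biotinylated PCSK9 (27 µg/mL) loaded onto a Super Streptavidin biosensor and blocked with biocytin. Compound (0.2–25.6 µM) associated for 2 min, then dissociated for 10 min. Background signal subtracted to remove non-specific binding.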
Chain of Proprotein convertase subtilisin/kexin type 9 (Homo sapiens) (Q8NBP7 31-152 limits assumed): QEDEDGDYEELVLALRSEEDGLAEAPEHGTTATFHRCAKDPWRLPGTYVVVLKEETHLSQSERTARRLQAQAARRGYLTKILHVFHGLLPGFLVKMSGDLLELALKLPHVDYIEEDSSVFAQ
Chain of Proprotein convertase subtilisin/kexin type 9 (Homo sapiens) (Q8NBP7 153-692 limits assumed): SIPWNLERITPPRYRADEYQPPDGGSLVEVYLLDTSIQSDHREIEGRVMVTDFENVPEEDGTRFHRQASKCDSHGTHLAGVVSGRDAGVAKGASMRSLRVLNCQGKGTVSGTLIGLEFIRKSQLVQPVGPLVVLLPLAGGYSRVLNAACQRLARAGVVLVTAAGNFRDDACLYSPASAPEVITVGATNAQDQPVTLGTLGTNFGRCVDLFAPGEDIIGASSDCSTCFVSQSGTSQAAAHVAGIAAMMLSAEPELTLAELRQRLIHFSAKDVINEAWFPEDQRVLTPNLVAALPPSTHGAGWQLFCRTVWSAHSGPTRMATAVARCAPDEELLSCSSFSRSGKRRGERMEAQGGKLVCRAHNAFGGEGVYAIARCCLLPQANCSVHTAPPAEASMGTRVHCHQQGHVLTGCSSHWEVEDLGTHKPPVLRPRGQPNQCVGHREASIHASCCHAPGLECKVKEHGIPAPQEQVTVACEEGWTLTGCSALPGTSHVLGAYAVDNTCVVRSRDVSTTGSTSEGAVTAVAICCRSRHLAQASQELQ
In general terms: Biolayer interferometry detects binding as a change in optical thickness at a sensor tip.

Data set [3] addresses Tyrosine-protein kinase ABL1 (Homo sapiens, UniProt P00519). In words: Inhibition of recombinant human N-terminal His-tagged Abl (2 to 1130 residues) expressed in baculovirus expression system using FAM-labelled P2 peptide as substrate preincubated for 10 mins followed by substrate addition and measured after 1 hr in presence of ATP by fluorescence assay.
In data set [4] the target is Platelet-derived growth factor receptor beta (Homo sapiens, UniProt P09619). The data set is described as follows: Inhibition of recombinant human N-terminal GST-tagged PDGFRbeta cytoplasmic domain (557 to 1106 residues) expressed in baculovirus expression system using FAM-labelled P22 peptide as substrate preincubated for 10 mins followed by substrate addition and measured after 1 hr in presence of ATP by fluorescence assay.
Chain of Platelet-derived growth factor receptor beta (P09619 whole entry, the tested form may be a part): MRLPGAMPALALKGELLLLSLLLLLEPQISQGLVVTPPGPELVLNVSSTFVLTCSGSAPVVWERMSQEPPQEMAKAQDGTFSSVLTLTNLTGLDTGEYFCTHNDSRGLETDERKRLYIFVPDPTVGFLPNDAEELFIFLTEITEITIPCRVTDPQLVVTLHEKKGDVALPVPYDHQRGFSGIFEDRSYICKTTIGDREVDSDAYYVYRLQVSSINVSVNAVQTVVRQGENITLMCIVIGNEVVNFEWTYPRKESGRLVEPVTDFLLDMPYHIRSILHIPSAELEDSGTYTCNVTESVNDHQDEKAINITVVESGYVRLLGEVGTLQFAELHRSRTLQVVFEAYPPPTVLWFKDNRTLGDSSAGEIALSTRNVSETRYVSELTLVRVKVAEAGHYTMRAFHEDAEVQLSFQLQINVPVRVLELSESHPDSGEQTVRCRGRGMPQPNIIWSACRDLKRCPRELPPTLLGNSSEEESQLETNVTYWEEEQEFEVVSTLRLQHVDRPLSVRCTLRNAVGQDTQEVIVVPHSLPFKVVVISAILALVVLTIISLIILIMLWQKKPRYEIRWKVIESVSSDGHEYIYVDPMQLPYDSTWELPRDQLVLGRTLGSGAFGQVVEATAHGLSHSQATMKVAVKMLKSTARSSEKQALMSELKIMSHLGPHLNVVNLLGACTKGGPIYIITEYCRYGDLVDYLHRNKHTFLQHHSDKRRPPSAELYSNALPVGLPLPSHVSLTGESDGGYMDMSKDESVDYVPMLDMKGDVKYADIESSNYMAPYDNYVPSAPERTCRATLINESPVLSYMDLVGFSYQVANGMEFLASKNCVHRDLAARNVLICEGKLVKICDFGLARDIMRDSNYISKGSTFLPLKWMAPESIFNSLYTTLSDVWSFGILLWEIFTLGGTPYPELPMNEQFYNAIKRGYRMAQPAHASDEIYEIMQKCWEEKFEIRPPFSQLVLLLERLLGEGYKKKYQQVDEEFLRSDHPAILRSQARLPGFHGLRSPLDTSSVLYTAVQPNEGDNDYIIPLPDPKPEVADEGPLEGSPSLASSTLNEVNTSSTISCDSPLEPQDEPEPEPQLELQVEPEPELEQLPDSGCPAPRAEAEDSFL

The target of data set [5] is Proprotein convertase subtilisin/kexin type 9 (Homo sapiens) (UniProt Q8NBP7). The data set is described as follows: Binding affinity to biotinylated recombinant human PCSK9 at 0.2 to 0.4 uM incubated for 2 mins followed by further incubation for 10 mins by biolayer interferometry. Summed up:
as §2

Data set [6] has as its system PCSK9/LDLR (Homo sapiens), Q8NBP7+P01130 [D374Y]. In words: Inhibition of PCSK9 D374Y mutant (unknown origin) and LDLR protein-protein interaction expressed in human PBMCs assessed as increase in LDLR expression on lymphocyte surface at 1 to 10 uM measured after 4 hrs by flow cytometry analysis. In short, it runs like this: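 PBMCs from healthy donors, frozen and then thawed, plated at 2 × 10^5 per well in RPMI with 10 mM HEPES, 1 mM pyruvate and 0.5% FCS for 2 h at 37 °C. Treated 4 h with or without 600 ng/mL PCSK9-D374Y plus compound. Cells stained 20 min at room temperature with APC-conjugated anti-LDLR; at least 5 × 10^3 gated lymphocytes read by flow cytometry. Values as % of PCSK9-free vehicle; triplicates, t test.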
In general terms: In flow cytometry, cells or beads pass a laser one at a time.

A short description of data set [7]: AUClast in CD1 mouse at 0.4 mg/kg, iv administered as cassette dose measured upto 24 hrs by LC-MS/MS analysis. The format is ADME, organism-based. Further details: time < 24 hr, dose 0.4 mg/kg, route intravenous. Particulars: in vivo. In short, it runs like this:
(§3)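 Male CD1 mice (second cassette 28–29 g, 7–8 weeks) given one IV 5-in-1 cassette at 0.4 mg/kg per compound in 5% DMAC/5% Solutol HS15/90% saline. Blood (~20 µL) into K2EDTA from the facial vein at 0.083–24 h, terminal bleed by cardiac puncture under isoflurane. Blood diluted with deionised water, stored at −80 °C, analysed by positive-ESI mass spectrometry.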

Data set [8] can be described thus: AUCinfinity in CD1 mouse at 0.4 mg/kg, iv administered as cassette dose measured upto 24 hrs by LC-MS/MS analysis. Particulars: in vivo. Further details: dose 0.4 mg/kg, route intravenous, time infinity. It counts as ADME, organism-based. Summed up:
as §3

Data set [9] is described as follows: Cmax in C57BL/6 mouse at 20 mg/kg, sc administered as single dose measured upto 24 hrs by LC-MS/MS analysis. The format is ADME, organism-based. Further details: dose 20 mg/kg, route subcutaneous. The conditions noted are these: in vivo. Summed up:
as §1

Data set [10] in a line: Clearance in C57BL/6 mouse at 5 mg/kg, iv administered as single dose measured upto 24 hrs by LC-MS/MS analysis. It counts as ADME, organism-based. Particulars: in vivo. In short, it runs like this:
as §1

Data set [11] can be described thus: AUClast in C57BL/6 mouse at 20 mg/kg, sc administered as single dose measured upto 24 hrs by LC-MS/MS analysis. Particulars: in vivo. The arrangement: dose 20 mg/kg, time < 24 hr, route subcutaneous. It counts as ADME, organism-based. Summed up: as §1
A short description of data set [12]: AUCinfinity in C57BL/6 mouse at 20 mg/kg, sc administered as single dose measured upto 24 hrs by LC-MS/MS analysis. The format is ADME, organism-based. The conditions noted are these: in vivo. Further details: dose 20 mg/kg, time infinity, route subcutaneous. Summed up: as §1
Data set [13] can be described thus: Oral bioavailability in C57BL/6 mouse at 20 mg/kg administered as single dose measured upto 24 hrs by LC-MS/MS analysis. It counts as ADME, organism-based. The conditions noted are these: in vivo. Summed up: as §1
The subject of data set [14] is Mus musculus. The data set is described as follows: Antihyperlipidemic activity in C57BL/6 mouse assessed as decrease in total cholesterol level at 3.28 mg/kg/day, sc administered daily for 14 days and measured on day 15 by colorimetric method. The format is functional, organism-based. Summed up:
(§4)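 Female C57BL/6 wild-type or PCSK9−/− mice (8–16 weeks), acclimatised 7 days, 5 per group, dosed SC daily for 14 days at 3.28 or 16.4 mg/kg/day in 5% DMSO/95% saline, or vehicle alone. Blood taken into EDTA on days 0, 5, 10 and 15; plasma from 2500 g spin, stored at −20 °C. Total cholesterol and triglycerides read by colorimetric kits, PCSK9 by mouse ELISA; unpaired two-tailed t test against vehicle.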

Data set [15] has as its system Mus musculus. The data set is described as follows: Antihyperlipidemic activity in C57BL/6 mouse assessed as decrease in total cholesterol level at 16.4 mg/kg/day, sc administered daily for 14 days and measured on day 15 by colorimetric method relative to control. It counts as functional. Further details: scale not given: the % may be the effect or the level left. Summed up:
as §4

For data set [16], the system named is Mus musculus. In words: Effect on total triglyceride level in C57BL/6 mouse at 3.28 to 16.4 mg/kg/day, sc administered daily for 14 days and measured on day 15 by colorimetric method. The format is ADME, organism-based. The conditions noted are these: in vivo, 336 h. In short, it runs like this: as §4
The test system of data set [17] is Mus musculus. The data set is described as follows: Antihyperlipidemic activity in PCSK9 knockout C57BL/6 mouse assessed as decrease in total cholesterol level at 16.4 mg/kg/day, sc administered daily for 14 days and measured on day 15 by colorimetric method. It counts as functional, organism-based. In short, it runs like this:
as §4

Data set [18] addresses PCSK9/LDLR (Homo sapiens) (UniProt Q8NBP7+P01130). In words: Inhibition of recombinant human His-tagged PCSK9 interaction with recombinant LDLR AB domain (unknown origin) at higher concentration measured after 3 hrs by horseradish peroxidase-coupled TMB substrate based spectrophotometry relative to control. The format is protein assay. Summed up: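 ELISA plates pre-coated with LDLR-EGF-AB domain. Compounds serially diluted from 10 mM DMSO stocks in reaction buffer, with 7 ng His-tagged human PCSK9 added, 3 h at room temperature with shaking. Binding detected with biotinylated anti-His antibody (1 h), then HRP-streptavidin (20 min), then substrate (15 min); absorbance read at 450/540 nm. IC50 taken from the % inhibition curve.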

A short description of data set [19]: Time at which plasma concentration exceeds in vitro IC50 for inhibition of recombinant human His-tagged PCSK9 interaction with recombinant LDLR AB domain (unknown origin) in C57BL/6 mouse at 20 mg/kg, sc administered as single dose. It counts as organism-based. Particulars: in vivo.
Data set [20] can be described thus: Toxicity in C57BL/6 mouse assessed as change in body weight at 3.28 to 16.4 mg/kg/day, sc administered daily for 14 days. It counts as organism-based. The conditions noted are these: in vivo, 336 h.
The nature of data set [21]: Toxicity in C57BL/6 mouse assessed as change in behavior at 3.28 to 16.4 mg/kg/day, sc administered daily for 14 days. The format is organism-based. Particulars: in vivo, 336 h.

Chain of Tyrosine-protein kinase ABL1 (P00519 whole entry, the tested form may be a part): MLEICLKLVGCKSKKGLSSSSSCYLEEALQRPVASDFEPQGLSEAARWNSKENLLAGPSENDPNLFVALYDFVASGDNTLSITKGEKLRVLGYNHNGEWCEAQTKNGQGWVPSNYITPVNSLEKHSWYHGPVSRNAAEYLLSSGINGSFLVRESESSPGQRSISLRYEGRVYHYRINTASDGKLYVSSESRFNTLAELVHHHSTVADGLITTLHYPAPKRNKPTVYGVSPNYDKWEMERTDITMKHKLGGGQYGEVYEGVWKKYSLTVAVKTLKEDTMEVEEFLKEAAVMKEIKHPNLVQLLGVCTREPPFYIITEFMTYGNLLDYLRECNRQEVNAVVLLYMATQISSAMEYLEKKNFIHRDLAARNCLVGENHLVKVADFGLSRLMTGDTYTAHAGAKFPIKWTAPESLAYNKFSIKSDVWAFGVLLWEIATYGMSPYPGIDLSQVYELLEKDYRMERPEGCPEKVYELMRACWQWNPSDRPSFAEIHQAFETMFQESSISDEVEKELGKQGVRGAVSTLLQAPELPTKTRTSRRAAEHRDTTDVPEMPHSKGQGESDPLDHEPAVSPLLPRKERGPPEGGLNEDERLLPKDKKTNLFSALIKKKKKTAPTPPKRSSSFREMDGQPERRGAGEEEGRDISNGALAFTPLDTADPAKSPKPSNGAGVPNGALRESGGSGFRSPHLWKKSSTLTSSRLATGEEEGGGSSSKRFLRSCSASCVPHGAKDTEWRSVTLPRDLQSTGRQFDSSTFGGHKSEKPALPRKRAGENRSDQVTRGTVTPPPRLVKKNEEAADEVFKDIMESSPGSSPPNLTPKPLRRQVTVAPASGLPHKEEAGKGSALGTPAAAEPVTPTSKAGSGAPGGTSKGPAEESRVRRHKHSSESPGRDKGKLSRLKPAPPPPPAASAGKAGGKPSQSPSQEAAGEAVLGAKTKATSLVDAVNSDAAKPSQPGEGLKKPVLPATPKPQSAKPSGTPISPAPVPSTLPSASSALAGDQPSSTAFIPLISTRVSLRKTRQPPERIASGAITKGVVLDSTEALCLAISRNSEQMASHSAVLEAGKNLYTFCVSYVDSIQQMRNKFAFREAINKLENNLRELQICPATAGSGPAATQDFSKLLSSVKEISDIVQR
Chain of PCSK9/LDLR (Homo sapiens) (P01130 22-860 partner limits assumed): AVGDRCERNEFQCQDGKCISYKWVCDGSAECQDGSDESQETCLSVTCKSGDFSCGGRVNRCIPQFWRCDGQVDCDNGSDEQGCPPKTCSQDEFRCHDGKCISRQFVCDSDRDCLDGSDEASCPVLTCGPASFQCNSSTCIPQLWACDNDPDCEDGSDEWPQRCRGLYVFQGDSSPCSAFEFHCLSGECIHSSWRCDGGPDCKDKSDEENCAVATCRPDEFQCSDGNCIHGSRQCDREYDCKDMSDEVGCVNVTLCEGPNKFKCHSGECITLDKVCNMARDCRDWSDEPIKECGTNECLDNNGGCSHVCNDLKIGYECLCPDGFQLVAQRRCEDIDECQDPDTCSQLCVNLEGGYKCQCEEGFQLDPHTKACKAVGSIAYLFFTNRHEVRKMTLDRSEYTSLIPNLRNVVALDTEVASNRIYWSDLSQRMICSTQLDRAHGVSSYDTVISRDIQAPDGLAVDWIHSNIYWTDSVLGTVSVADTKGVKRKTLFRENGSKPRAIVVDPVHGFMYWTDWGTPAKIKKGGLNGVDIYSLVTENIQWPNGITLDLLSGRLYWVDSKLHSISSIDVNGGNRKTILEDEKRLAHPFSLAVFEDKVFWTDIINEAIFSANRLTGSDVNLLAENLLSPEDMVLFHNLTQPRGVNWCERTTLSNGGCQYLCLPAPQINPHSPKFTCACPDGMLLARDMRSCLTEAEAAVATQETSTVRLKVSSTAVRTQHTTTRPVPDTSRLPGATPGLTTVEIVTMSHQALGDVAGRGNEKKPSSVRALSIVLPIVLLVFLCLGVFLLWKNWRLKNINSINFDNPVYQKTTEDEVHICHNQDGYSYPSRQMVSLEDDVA
Chain of PCSK9/LDLR (Homo sapiens) (Q8NBP7 31-152 limits assumed): as the sequence (Q8NBP7 31-152 limits assumed) above
Chain of PCSK9/LDLR (Homo sapiens) (Q8NBP7 153-692 limits assumed): as the sequence (Q8NBP7 153-692 limits assumed) above

`Cc1cn(-c2cc(CN3CCC[C@H](N)C3)cc(NC(=O)c3ccc(C)c(Oc4ccccc4)c3)c2)cn1`: the Tmax in data set [1] was determined as 1 h. Moreover, the outcome in data set [2] was Active. Further, the IC50 in data set [3] and in [4] was > 10 µM throughout. The result in data set [5], in data set [14] and in [17] was inactive. Moreover, the inhibition result in [6] was “Active”. For the same molecule, the figures for the AUC(0-t) at 24 h in [7] and in [11] were 722 ng·h/mL and 16100 ng·h/mL, respectively. The results for the AUC(0-inf) in data set [8] and in [12] were 1470 ng·h/mL and 16800 ng·h/mL, respectively. Also, the peak concentration (Cmax) in data set [9] worked out at 2210 ng/mL. The molecule also gave a clearance in [10] of 18.2 mL/min/kg. The molecule also showed a bioavailability in data set [13] of 0.527%. The Activity in [15] was 10%; in [16] it was “Non-Toxic”; in [20], “Non-Toxic”; in data set [21], “Non-Toxic”. Further, the Imax in data set [18] worked out at 57%. In addition, the “T>IC50” value in data set [19] is recorded as “>= 16 hr”.

Broadly, the Tmax is the time at which the peak concentration occurs. In general, IC50 refers to the concentration at which inhibition is half-maximal. For orientation: AUC(0-t) means exposure summed from dosing to a finite time, without extrapolation to infinity. As usually defined, the AUC(0-inf) is total exposure, with the tail of the curve extrapolated. As usually defined, the Cmax is the peak of the concentration-time curve. As a reminder, the clearance is the volume of plasma or blood freed of the substance per unit of time. As usually defined, the bioavailability is the share of a dose that reaches the circulation, judged against a reference dose that is usually intravenous.
